# In ChEMBL document CHEMBL1212838, “Investigations on the 2-thiazolylhydrazyne scaffold: synthesis and molecular modeling of selective human monoamine oxidase inhibitors” (Bioorg Med Chem, 2010):
# Experiments:
# [1] = target: T1, Amine oxidase [flavin-containing] B (Homo sapiens, UniProt P27338)
# T1 sequence (P27338 whole entry): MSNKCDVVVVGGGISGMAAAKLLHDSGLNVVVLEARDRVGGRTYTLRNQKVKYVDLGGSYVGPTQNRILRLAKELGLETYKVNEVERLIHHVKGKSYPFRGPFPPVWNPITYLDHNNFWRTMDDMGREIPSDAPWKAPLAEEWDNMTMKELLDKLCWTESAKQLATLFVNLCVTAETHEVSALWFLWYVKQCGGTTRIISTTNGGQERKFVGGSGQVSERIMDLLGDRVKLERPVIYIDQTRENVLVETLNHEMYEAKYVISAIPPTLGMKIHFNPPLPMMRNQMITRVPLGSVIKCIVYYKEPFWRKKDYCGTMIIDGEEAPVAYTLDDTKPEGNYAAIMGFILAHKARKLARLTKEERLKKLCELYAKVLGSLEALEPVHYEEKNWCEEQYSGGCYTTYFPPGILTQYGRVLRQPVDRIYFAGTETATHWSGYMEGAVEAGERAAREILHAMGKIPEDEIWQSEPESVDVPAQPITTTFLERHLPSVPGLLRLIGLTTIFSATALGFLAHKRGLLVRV
# [2] = target: T2, Amine oxidase [flavin-containing] A (Homo sapiens, UniProt P21397); assay: Inhibition of human MAOA by fluorimetry
# T2 sequence (P21397 whole entry): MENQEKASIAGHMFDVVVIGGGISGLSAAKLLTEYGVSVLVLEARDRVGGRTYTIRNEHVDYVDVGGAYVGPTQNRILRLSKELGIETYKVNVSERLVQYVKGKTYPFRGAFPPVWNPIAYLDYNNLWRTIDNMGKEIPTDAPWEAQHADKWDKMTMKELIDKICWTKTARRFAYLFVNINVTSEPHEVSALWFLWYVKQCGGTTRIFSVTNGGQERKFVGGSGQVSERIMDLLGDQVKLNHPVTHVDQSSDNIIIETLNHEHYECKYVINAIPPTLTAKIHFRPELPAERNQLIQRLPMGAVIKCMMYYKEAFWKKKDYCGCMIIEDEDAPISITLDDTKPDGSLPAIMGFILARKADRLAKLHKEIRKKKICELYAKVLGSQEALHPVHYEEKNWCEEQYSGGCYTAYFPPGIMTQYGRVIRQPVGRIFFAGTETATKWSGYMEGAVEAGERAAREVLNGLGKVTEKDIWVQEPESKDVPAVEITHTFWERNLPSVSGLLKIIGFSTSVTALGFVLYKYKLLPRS
# Homo sapiens = species on record: Homo sapiens; assay: Selectivity index, ratio of IC50 for human recombinant MAOA to IC50 for human recombinant MAOB
# [3] = target: T1, Amine oxidase [flavin-containing] B; assay: Inhibition of human MAOB at 100 uM by fluorimetry
# Method in brief: (§1)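 Recombinant human MAO-A or MAO-B, each at an amount set to oxidize 165 pmol p-tyramine/min, preincubated 15 min at 37 °C with compound in 0.05 M sodium phosphate pH 7.4. Reaction started with final 200 µM Amplex Red, 1 U/mL HRP and 1 mM p-tyramine. Resorufin fluorescence (ex 545, em 590 nm) read over 15 min at 37 °C; enzyme-free background subtracted.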
# [4] = target: T1, Amine oxidase [flavin-containing] B; assay: Inhibition of human MAOB at 1 uM by fluorimetry
# [5] = target: T1, Amine oxidase [flavin-containing] B; assay: Inhibition of human MAOB at 5 uM
# [6] = target: T2, Amine oxidase [flavin-containing] A; assay: Reversible inhibition of human MAOA at 500 nM by centrifugation-ultrafiltration method
# Method in brief: (§2)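 Reversibility test: hMAO-A or hMAO-B with compound was ultrafiltered on a 30 kDa membrane. Retained enzyme was resuspended in sodium phosphate buffer at 4 °C and recentrifuged, three centrifugations in all. An aliquot was then assayed fluorimetrically with p-tyramine/Amplex Red. Percent inhibition was computed for washed and unwashed samples against vehicle controls; n = 5.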
# [7] = target: T2, Amine oxidase [flavin-containing] A; assay: Inhibition of human MAOA at 500 nM
# Method in brief: as §2
# [8] = target: T1, Amine oxidase [flavin-containing] B; assay: Inhibition of human MAOB at 5 nM by centrifugation-ultrafiltration method
# Method in brief: as §2
# [9] = target: T2, Amine oxidase [flavin-containing] A; assay: Inhibition of human MAOA at 100 uM by fluorimetry
# Method in brief: as §1
# [10] = target: T2, Amine oxidase [flavin-containing] A; assay: Inhibition of human MAOA at 100 nM
# [11] = target: T2, Amine oxidase [flavin-containing] A; assay: Reversible inhibition of human MAOA at 100 uM by centrifugation-ultrafiltration method
# Method in brief: as §2
IC50 [1] [nM],IC50 [2] [nM],Ratio IC50 (Homo sapiens),Compound,other results
1140,698,0.61,COc1cccc(-c2csc(N/N=C/c3ccncc3)n2)c1,–
1060,592,0.56,COc1cccc(-c2csc(NN=C3CCCC3)n2)c1,–
–,3640,–,COc1cccc(-c2csc(N/N=C/c3cccc4ccccc34)n2)c1,inhibition at 100 µM [3]: 40%
5070,4430,0.87,COc1cccc(-c2csc(NN=C(C)C)n2)c1,–
–,–,–,O=C(NCCN1CCOCC1)c1ccc(Cl)cc1 [MOCLOBEMIDE],IC50 [4]: Not Active
29.5,1780,60,COc1cccc(-c2csc(NN=C3CCCCCC3)n2)c1,–
6780,343,0.051,COc1cccc(-c2csc(N/N=C/c3ccco3)n2)c1,–
2910,538,0.18,COc1cccc(-c2csc(N/N=C/c3cccnc3)n2)c1,–
12.2,737,60,COc1cccc(-c2csc(N/N=C3\CCCCC3C)n2)c1 (configuration not stated),–
–,1380,–,CCCCCC/C(C)=N/Nc1nc(-c2cccc(OC)c2)cs1,inhibition at 100 µM [3]: 40%
3.81,455,119,COc1cccc(-c2csc(N/N=C(\C)c3cccnc3)n2)c1,inhibition at 5 µM [5]: 63.7%; inhibition at 0.5 µM [6]: 65.1%; inhibition at 0.5 µM [7]: 59.1%; inhibition at 0.005 µM [8]: 67.2%
871,1310,1.5,CCC/C(C)=N/Nc1nc(-c2cccc(OC)c2)cs1,–
–,–,–,O=C1Nc2ccccc2C1=O [ISATIN],inhibition at 100 µM [9]: 40%; inhibition at 0.1 µM [10]: 40.3%; inhibition at 100 µM [11]: 12.1%
6720,1150,0.17,CCCCC/C(C)=N/Nc1nc(-c2cccc(OC)c2)cs1,–
116,3710,32,COc1cccc(-c2csc(N/N=C(\C)c3ccncc3)n2)c1,–
231,1450,6.3,COc1cccc(-c2csc(N/N=C3\CCC(C)C3)n2)c1 (configuration not stated),–
1680,333,0.2,COc1cccc(-c2csc(N/N=C(\C)c3ccco3)n2)c1,–
6970,5560,0.8,COc1cccc(-c2csc(N/N=C(\C)c3cc4ccccc4oc3=O)n2)c1,–
–,–,–,COc1cccc(-c2csc(N/N=C(\C)c3ccccn3)n2)c1,inhibition at 100 µM [9]: 40%; inhibition at 100 µM [3]: 40%
551,636,1.15,COc1cccc(-c2csc(N/N=C(\C)c3cccs3)n2)c1,–
72.7,679,9.3,COc1cccc(-c2csc(N/N=C3\CCCC(C)C3)n2)c1 (configuration not stated),–
–,–,–,COc1cccc(-c2csc(N/N=C(\C)c3cccc4ccccc34)n2)c1,inhibition at 100 µM [9]: 40%; inhibition (INH) ([3]; 100 µM): Not Active
772,824,1.1,CCC(CC)=NNc1nc(-c2cccc(OC)c2)cs1,–
31.9,1910,60,COc1cccc(-c2csc(NN=C3CCCCC3)n2)c1,–
494,458,0.93,COc1cccc(-c2csc(N/N=C/c3cccs3)n2)c1,–
800,414,0.52,COc1cccc(-c2csc(N/N=C/c3c[nH]c4ccccc34)n2)c1,–
35.5,749,21,COc1cccc(-c2csc(NN=C3CCC(C)CC3)n2)c1 (configuration not stated),–
26.6,836,31,COc1cccc(-c2csc(N/N=C3\CCCC3C)n2)c1 (configuration not stated),–
